Usually IC50 stands for the concentration at which inhibition is half-maximal.

40 compounds from PubChem BioAssay AID617 (SRMLSC, 2007) can be followed below.

In the test the test system is E. coli BW25113 ΔtolC growth inhibition, OD615. Kind of test: growth inhibitors of E. coli tolC mutant, dose response, strain BW25113 ΔtolC::kan (AID 617). A digest of the protocol: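 Test system: E. coli BW25113 ΔtolC::kan bacteria | Amount: 1:1000 diluted subculture inoculum | Medium: LB plus kanamycin | Timing: 20 h exposure at 37 °C | Signal: Absorbance at 615 nm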
`COC(=O)c1ccccc1NC(=O)N1c2ccccc2CC1C` (stereo not given): the IC50 is 14.1 µM.

For `Cc1ccc(C2(c3ccc(C)cc3)NC(=O)N(Cc3c(C)noc3C)C2=O)cc1`, the IC50 was 6.45 µM. For `c1ccc(-c2cccc(-c3ccccn3)n2)nc1`, the IC50 is 19.4 µM.

For `Cc1nc(N2CCN(Cc3ccccc3)CC2)nc2c1C(=O)CC(c1ccco1)C2` (stereo not given), the IC50 is 10.6 µM.

As for `CCCCCCC(=O)N1CCC(c2nc3c(nnn3Cc3ccccc3Cl)c(=O)[nH]2)CC1`, the IC50 is 6.36 µM.

For `CCOC(=O)c1c(-c2ccccc2)oc2ccc(OC(=O)N(C)C)cc12`, the concentration for half-maximal inhibition (IC50) was 9.1 µM. In the case of `Cc1ccccc1Cn1nc(C)c(NC(=O)c2noc3c2CCc2ccccc2-3)c1C`, the IC50 is 12.1 µM. Next, `c1ccc2oc(SCc3nc4ccccc4s3)nc2c1`: 29.1 µM; `Cc1ccc(NC(=O)c2ccccc2O)cc1`: 16 µM. Next, `O=S1(=O)Nc2c(ccc3cccnc23)-c2ccccc21`: 1.31 µM; `O=C(Nc1nnc(-c2ccc(Cl)cc2)o1)c1ccccc1Br`: 0.4 µM; `CC(C)N(Cc1nc(-c2ccccc2)no1)C(=O)c1ccc(Cl)cc1`: 19.5 µM. Take `COc1cccc(-c2cc(C(=O)N3CC4(C)CC3CC(C)(C)C4)no2)c1` (stereo not given): the IC50 was 11 µM.

With `Cc1nc(N2CCN(Cc3ccc4c(c3)OCO4)CC2)c2oc3ccccc3c2n1`, the IC50 is 11.6 µM. Turning to `COc1ccc(-c2noc(CN3CCC(Cc4ccccc4)CC3)n2)cc1`, the IC50 is 17.2 µM. Next, `CCCCOc1ccc(NC2=NC3(CCCCC3)N=C(N)N2)cc1`: 2.64 µM; `CN1/C(=C\C(=O)COc2ccc3c(c2)OCO3)C(C)(C)c2ccccc21`: 11.2 µM; `CCn1cc(C(=O)OCC(=O)OC2CC(C)CCC2C(C)C)c(=O)c2ccc(C)nc21` (stereo not given): 7.52 µM. Next, `O=C(C1CCCCC1)N1CCC(c2nc3c(nnn3Cc3c(F)cccc3Cl)c(=O)[nH]2)CC1`: 18.2 µM; `Cc1ccc(CN2C(=O)NC(=O)C3(Cc4c(nc5ccccn5c4=O)N4CCCCCC43)C2=O)cc1` (stereo not given): 22.2 µM.

In the case of `Brc1ccc(-c2nc(-c3ccccc3)no2)o1`, the IC50 is 30.1 µM. Under `Cc1nn(Cc2ccc(Cl)cc2)c(C)c1NC(=O)c1noc2c1CCCCC2` stands 13.4 µM; under `O=C(c1ccc2c(=O)n(C3CCCC3)c(=S)[nH]c2c1)N1CCN(C2CCCCC2)CC1`, 15 µM; under `CCOC(=O)Cc1nnc2c(Nc3ccccc3F)nc3nonc3n12`, 6.82 µM. In the case of `CCOC(=O)Cc1ccc(NS(=O)(=O)c2ccc(SC)cc2)cc1`, the IC50 is 14.7 µM.

With `CCOC(=O)c1cc2oc(C)cc2n1CC(=O)OC1CCCCC1`, the IC50 is 17.6 µM. `COC(=O)c1ccc(CSc2nc3ccccc3o2)cc1`: the IC50 is 20.2 µM.

For `COC(=O)CSc1nc(N2CCCCC2)c2c(c1C#N)CCCC2`, the IC50 was 12.6 µM. Under `N#Cc1nc(-c2ccc(OCc3ccccc3)cc2)oc1NCCCn1ccnc1` stands 6.08 µM; under `CCCc1ccc(OCc2ccc(C(=O)N3CCN(c4ccccn4)CC3)o2)c(OC)c1`, 7.15 µM; under `O=C(Nc1nc(-c2cc(Cl)sc2Cl)cs1)c1cccs1`, 1.69 µM.

With `O=S(=O)(Nc1nc2ccccc2nc1NCc1ccco1)c1cccs1`, the IC50 was 8.75 µM. Regarding `COc1ccc(Cn2c(=O)sc3ccccc32)cc1`, the IC50 was 61.7 µM. Under `COC(=O)c1cc(C(=O)CSc2nc(C)cc(C)n2)ccc1O` stands 4.31 µM; under `O=C(c1cccc(F)c1)N1CCN(C(=O)c2cc(-c3ccc(Cl)cc3Cl)on2)CC1`, 9.75 µM. Next, `COCCCN1C(=O)c2[nH]nc(-c3ccccc3O)c2C1c1ccc(Cl)cc1` (stereo not given): 5.96 µM; `CC(C)(C)c1[nH]nc2c1C(Cc1ccccc1)C(C#N)=C(N)O2` (stereo not given): 31.7 µM; `Cc1[nH]n2c(=O)c3c(nc2c1-c1ccc(Cl)cc1)CCC3`: 4.09 µM. Next, `CCOC(=O)CSC1=C(C#N)C(c2ccco2)C(C(=O)Nc2cccc(C(F)(F)F)c2)=C(C)N1` (stereo not given): 9.34 µM; `CCOC(=O)c1cc2sccc2n1CC(=O)N1CCCc2ccccc21`: 15.1 µM.
